# Key:
# Mus musculus = assay: Antiinflammatory activity in mouse assessed as inhibition of carrageenan-induced increase in paw volume at 200 mg/kg administered 1 hr prior to carrageenan challenge measured after 3 hrs relative to control; format: functional
# Procedure, shortened: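 Mice were fasted 2 h and placed in groups of five. Controls received saline i.p. Phenylbutazone was given at 100 mg/kg i.p., curcumin at 200 mg/kg i.p., and derivatives at 200 mg/kg. After 1 h, 0.1 mL of 1% carrageenan in saline was injected subplantar into the right hind paw. Paw volume was followed by plethysmometer for 3 h, and % inhibition was calculated as (Vc − Vt)/Vc × 100.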
# HCT-116 = assay: Cytotoxicity against human HCT116 cells after 24 hrs by MTT assay; format: functional, cell-based
# Procedure, shortened: (§1)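 The MTT assay seeded 5 × 10⁴ cells per well and grew them 24 h in RPMI 1640 with compound at 2.5–200 µM. Medium without cells was the blank and adriamycin the positive control. MTT was added for 4 h at 37 °C, formazan was solubilised, and absorbance was read at 570 nm. IC50 is the concentration that cuts viability 50% against untreated cells.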
# QG-56 = assay: Cytotoxicity against human QG56 cells after 24 hrs by MTT assay; format: functional, cell-based; procedure, shortened: as §1
# HeLa = assay: Cytotoxicity against human HeLa cells after 24 hrs by MTT assay; format: functional, cell-based; procedure, shortened: as §1
# HepG2 = assay: Cytotoxicity against human HepG2 cells after 24 hrs by MTT assay; format: functional, cell-based; procedure, shortened: as §1
# Trichoderma viride [1] = assay: Antifungal activity against Trichoderma viride MTCC 1107 after 48 hrs; format: functional; details: MTCC 1107, 48 h
# Trichoderma viride [2] = assay: Antifungal activity against Trichoderma viride MTCC 1107 assessed as zone of inhibition at 20 uM after 48 hrs by disc diffusion method; format: functional; details: MTCC 1107, 48 h, read-out: IZ
# Procedure, shortened: (§2)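 Spores from 4-day potato dextrose agar cultures, suspended in sterile water at 1.5 × 10⁵ CFU/mL. 0.2 mL was spread on potato dextrose agar. 5 mm filter-paper discs soaked with test compound were laid on the lawn. Incubation was 48 h at 28 °C, then the inhibition zone was measured in mm. Fluconazole was the positive control and acetone the negative control.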
# Trichoderma viride [3] = assay: Antifungal activity against Trichoderma viride MTCC 1107 assessed as zone of inhibition at 40 uM after 48 hrs by disc diffusion method; format: functional; details: MTCC 1107, 48 h, read-out: IZ; procedure, shortened: as §2
# Trichoderma viride [4] = assay: Antifungal activity against Trichoderma viride MTCC 1107 assessed as zone of inhibition at 80 uM after 48 hrs by disc diffusion method; format: functional; details: MTCC 1107, 48 h, read-out: IZ; procedure, shortened: as §2
# Curvularia lunata [5] = assay: Antifungal activity against Curvularia lunata MTCC 581 after 48 hrs; format: functional; details: MTCC 581, 48 h
# Curvularia lunata [6] = assay: Antifungal activity against Curvularia lunata MTCC 581 assessed as zone of inhibition at 20 uM after 48 hrs by disc diffusion method; format: functional; details: MTCC 581, 48 h, read-out: IZ; procedure, shortened: as §2
# Curvularia lunata [7] = assay: Antifungal activity against Curvularia lunata MTCC 581 assessed as zone of inhibition at 40 uM after 48 hrs by disc diffusion method; format: functional; details: MTCC 581, 48 h, read-out: IZ; procedure, shortened: as §2
# Aspergillus flavus [8] = assay: Antifungal activity against Aspergillus flavus MTCC 1021 after 48 hrs; format: functional; details: MTCC 1021, 48 h
# Curvularia lunata [9] = assay: Antifungal activity against Curvularia lunata MTCC 581 assessed as zone of inhibition at 80 uM after 48 hrs by disc diffusion method; format: functional; details: MTCC 581, 48 h, read-out: IZ; procedure, shortened: as §2
# Aspergillus flavus [10] = assay: Antifungal activity against Aspergillus flavus MTCC 1021 assessed as zone of inhibition at 20 uM after 48 hrs by disc diffusion method; format: functional; details: MTCC 1021, 48 h, read-out: IZ; procedure, shortened: as §2
# Aspergillus flavus [11] = assay: Antifungal activity against Aspergillus flavus MTCC 1021 assessed as zone of inhibition at 40 uM after 48 hrs by disc diffusion method; format: functional; details: MTCC 1021, 48 h, read-out: IZ; procedure, shortened: as §2
# Aspergillus flavus [12] = assay: Antifungal activity against Aspergillus flavus MTCC 1021 assessed as zone of inhibition at 80 uM after 48 hrs by disc diffusion method; format: functional; details: MTCC 1021, 48 h, read-out: IZ; procedure, shortened: as §2
# Aspergillus niger [13] = assay: Antifungal activity against Aspergillus niger MTCC 1108 after 48 hrs; format: functional; details: MTCC 1108, 48 h
# Aspergillus niger [14] = assay: Antifungal activity against Aspergillus niger MTCC 1108 assessed as zone of inhibition at 20 uM after 48 hrs by disc diffusion method; format: functional; details: MTCC 1108, 48 h, read-out: IZ; procedure, shortened: as §2
# Aspergillus niger [15] = assay: Antifungal activity against Aspergillus niger MTCC 1108 assessed as zone of inhibition at 40 uM after 48 hrs by disc diffusion method; format: functional; details: MTCC 1108, 48 h, read-out: IZ; procedure, shortened: as §2
# Aspergillus niger [16] = assay: Antifungal activity against Aspergillus niger MTCC 1108 assessed as zone of inhibition at 80 uM after 48 hrs by disc diffusion method; format: functional; details: MTCC 1108, 48 h, read-out: IZ; procedure, shortened: as §2
# Escherichia coli [17] = assay: Antimicrobial activity against Escherichia coli ATCC 35218 after 24 hrs by broth micro serial dilution method; format: functional; details: ATCC 35218, 24 h
# Procedure, shortened: (§3)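 This was broth microdilution in autoclaved Mueller-Hinton broth. 150 µL of compound per well was serially diluted […], and 50 µL of test organism was added. Plates were incubated 24 h at 37 °C and optical density was read.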
# Escherichia coli [18] = assay: Antimicrobial activity against Escherichia coli ATCC 35218 assessed as diameter of inhibition zone at 20 uM after 24 hrs by Kirby -Baur disc diffusion method; format: functional; details: ATCC 35218, 24 h, read-out: DIZ
# Procedure, shortened: (§4)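 Kirby-Bauer disc diffusion was used. Acetone stocks (160 µM) were serially doubled down to 80, 40 and 20 µM. 4 µL of each went onto 5 mm sterile paper discs, which were dried 30 min at 50 °C. Inoculum was 1.5 × 10⁸ CFU/mL diluted to 3 × 10² CFU/mL, and 50 µL was spread on Mueller-Hinton agar. After 24 h at 37 °C the inhibition-zone diameter was measured. Ciprofloxacin served as positive control.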
# Escherichia coli [19] = assay: Antimicrobial activity against Escherichia coli ATCC 35218 assessed as diameter of inhibition zone at 40 uM after 24 hrs by Kirby -Baur disc diffusion method; format: functional; details: ATCC 35218, 24 h, read-out: DIZ; procedure, shortened: as §4
# Escherichia coli [20] = assay: Antimicrobial activity against Escherichia coli ATCC 35218 assessed as diameter of inhibition zone at 80 uM after 24 hrs by Kirby -Baur disc diffusion method; format: functional; details: ATCC 35218, 24 h, read-out: DIZ; procedure, shortened: as §4
# Pseudomonas aeruginosa [21] = assay: Antimicrobial activity against Pseudomonas aeruginosa ATCC 15499 after 24 hrs by broth micro serial dilution method; format: functional; details: ATCC 15499, 24 h; procedure, shortened: as §3
# Pseudomonas aeruginosa [22] = assay: Antimicrobial activity against Pseudomonas aeruginosa ATCC 15499 assessed as diameter of inhibition zone at 20 uM after 24 hrs by Kirby -Baur disc diffusion method; format: functional; details: ATCC 15499, 24 h, read-out: DIZ; procedure, shortened: as §4
# Pseudomonas aeruginosa [23] = assay: Antimicrobial activity against Pseudomonas aeruginosa ATCC 15499 assessed as diameter of inhibition zone at 40 uM after 24 hrs by Kirby -Baur disc diffusion method; format: functional; details: ATCC 15499, 24 h, read-out: DIZ; procedure, shortened: as §4
# Pseudomonas aeruginosa [24] = assay: Antimicrobial activity against Pseudomonas aeruginosa ATCC 15499 assessed as diameter of inhibition zone at 80 uM after 24 hrs by Kirby -Baur disc diffusion method; format: functional; details: ATCC 15499, 24 h, read-out: DIZ; procedure, shortened: as §4
# Salmonella typhi [25] = assay: Antimicrobial activity against Salmonella typhi ATCC 23564 after 24 hrs by broth micro serial dilution method; format: functional, Salmonella enterica subsp. enterica serovar Typhi; details: Salmonella enterica, ATCC 23564, 24 h
# Salmonella typhi [26] = assay: Antimicrobial activity against Salmonella typhi ATCC 23564 assessed as diameter of inhibition zone at 20 uM after 24 hrs by Kirby -Baur disc diffusion method; format: functional, Salmonella enterica subsp. enterica serovar Typhi; details: Salmonella enterica, ATCC 23564, 24 h; read-out: DIZ
# Salmonella typhi [27] = assay: Antimicrobial activity against Salmonella typhi ATCC 23564 assessed as diameter of inhibition zone at 40 uM after 24 hrs by Kirby -Baur disc diffusion method; format: functional, Salmonella enterica subsp. enterica serovar Typhi; details: Salmonella enterica, ATCC 23564, 24 h; read-out: DIZ
# Salmonella typhi [28] = assay: Antimicrobial activity against Salmonella typhi ATCC 23564 assessed as diameter of inhibition zone at 80 uM after 24 hrs by Kirby -Baur disc diffusion method; format: functional, Salmonella enterica subsp. enterica serovar Typhi; details: Salmonella enterica, ATCC 23564, 24 h; read-out: DIZ
# Bacillus cereus [29] = assay: Antimicrobial activity against Bacillus cereus MTCC 7350 after 24 hrs by broth micro serial dilution method; format: functional; details: MTCC 7350, 24 h; procedure, shortened: as §3
# Bacillus cereus [30] = assay: Antimicrobial activity against Bacillus cereus MTCC 7350 assessed as diameter of inhibition zone at 20 uM after 24 hrs by Kirby -Baur disc diffusion method; format: functional; details: MTCC 7350, 24 h, read-out: DIZ; procedure, shortened: as §4
# Bacillus cereus [31] = assay: Antimicrobial activity against Bacillus cereus MTCC 7350 assessed as diameter of inhibition zone at 40 uM after 24 hrs by Kirby -Baur disc diffusion method; format: functional; details: MTCC 7350, 24 h, read-out: DIZ; procedure, shortened: as §4
# Bacillus cereus [32] = assay: Antimicrobial activity against Bacillus cereus MTCC 7350 assessed as diameter of inhibition zone at 80 uM after 24 hrs by Kirby -Baur disc diffusion method; format: functional; details: MTCC 7350, 24 h, read-out: DIZ; procedure, shortened: as §4
# Staphylococcus aureus [33] = assay: Antimicrobial activity against Staphylococcus aureus ATCC 11632 after 24 hrs by broth micro serial dilution method; format: functional; details: ATCC 11632, 24 h; procedure, shortened: as §3
# Staphylococcus aureus [34] = assay: Antimicrobial activity against Staphylococcus aureus ATCC 11632 assessed as diameter of inhibition zone at 20 uM after 24 hrs by Kirby -Baur disc diffusion method; format: functional; details: ATCC 11632, 24 h, read-out: DIZ; procedure, shortened: as §4
# Staphylococcus aureus [35] = assay: Antimicrobial activity against Staphylococcus aureus ATCC 11632 assessed as diameter of inhibition zone at 40 uM after 24 hrs by Kirby -Baur disc diffusion method; format: functional; details: ATCC 11632, 24 h, read-out: DIZ; procedure, shortened: as §4
# Staphylococcus aureus [36] = assay: Antimicrobial activity against Staphylococcus aureus ATCC 11632 assessed as diameter of inhibition zone at 80 uM after 24 hrs by Kirby -Baur disc diffusion method; format: functional; details: ATCC 11632, 24 h, read-out: DIZ; procedure, shortened: as §4
structure (smiles),measurement,setting,value
COc1cc(/C=C/C(CC(/C=C/c2ccc(O)c(OC)c2)=N/c2ccc(S(=O)(=O)Nc3nc(C)cc(C)n3)cc2)=N\c2ccc(S(=O)(=O)Nc3nc(C)cc(C)n3)cc2)ccc1O,inhibition in vivo at 200 mg/kg,Mus musculus,40.3%
same,IC50,HCT-116,25 µM
same,IC50,QG-56,50 µM
same,IC50,HeLa,25 µM
same,IC50,HepG2,50 µM
same,MIC,Trichoderma viride [1],20 µM
same,zone of inhibition at 20 µM,Trichoderma viride [2],18 mm
same,zone of inhibition at 40 µM,Trichoderma viride [3],19 mm
same,zone of inhibition at 80 µM,Trichoderma viride [4],22 mm
same,MIC,Curvularia lunata [5],20 µM
same,zone of inhibition at 20 µM,Curvularia lunata [6],12 mm
same,zone of inhibition at 40 µM,Curvularia lunata [7],16 mm
same,MIC,Aspergillus flavus [8],80 µM
same,zone of inhibition at 80 µM,Curvularia lunata [9],19 mm
same,zone of inhibition at 20 µM,Aspergillus flavus [10],10 mm
same,zone of inhibition at 40 µM,Aspergillus flavus [11],11 mm
same,zone of inhibition at 80 µM,Aspergillus flavus [12],12 mm
same,MIC,Aspergillus niger [13],40 µM
same,zone of inhibition at 20 µM,Aspergillus niger [14],8 mm
same,zone of inhibition at 40 µM,Aspergillus niger [15],12 mm
same,zone of inhibition at 80 µM,Aspergillus niger [16],14 mm
same,MIC,Escherichia coli [17],20 µM
same,zone of inhibition at 20 µM,Escherichia coli [18],17 mm
same,zone of inhibition at 40 µM,Escherichia coli [19],19 mm
same,zone of inhibition at 80 µM,Escherichia coli [20],23 mm
same,MIC,Pseudomonas aeruginosa [21],40 µM
same,zone of inhibition at 20 µM,Pseudomonas aeruginosa [22],14 mm
same,zone of inhibition at 40 µM,Pseudomonas aeruginosa [23],18 mm
same,zone of inhibition at 80 µM,Pseudomonas aeruginosa [24],23 mm
same,MIC,Salmonella typhi [25],40 µM
same,zone of inhibition at 20 µM,Salmonella typhi [26],17 mm
same,zone of inhibition at 40 µM,Salmonella typhi [27],21 mm
same,zone of inhibition at 80 µM,Salmonella typhi [28],24 mm
same,MIC,Bacillus cereus [29],40 µM
same,zone of inhibition at 20 µM,Bacillus cereus [30],11 mm
same,zone of inhibition at 40 µM,Bacillus cereus [31],18 mm
same,zone of inhibition at 80 µM,Bacillus cereus [32],21 mm
same,MIC,Staphylococcus aureus [33],40 µM
same,zone of inhibition at 20 µM,Staphylococcus aureus [34],13 mm
same,zone of inhibition at 40 µM,Staphylococcus aureus [35],18 mm
same,zone of inhibition at 80 µM,Staphylococcus aureus [36],23 mm
